The values that follow come from ChEMBL document CHEMBL4130629 (J Med Chem, 2018).

A short description of data set [1]: Clearance in Sprague-Dawley rat at 1 mg/kg, iv. The settings on record: in vivo. The data set is classed as ADME, organism-based.
A short description of data set [2]: Half life in Sprague-Dawley rat at 1 mg/kg, iv. Format: ADME, organism-based. The settings on record: in vivo.
The test system of another data set is MT2. The data set is described as follows: Cytotoxicity against human MT2 cells assessed as decrease in cell viability after 3 days […]. Format: functional. The settings on record: MT2, 72 h.
Data set [3] can be described thus: Metabolic stability in human liver microsomes assessed as parent compound remaining after 10 mins. The data set is classed as ADME, microsome. The settings on record: read-out: Stability. In a few lines:
(§1)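 Compound at 3 μM was incubated with human or rat liver microsomes, and the percentage of parent compound remaining was measured after 10 min.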
A general note: Liver microsomes are a subcellular fraction often used to study metabolism.

Data set [4] is described as follows: Volume of distribution at steady state in Sprague-Dawley rat at 1 mg/kg, iv. The data set is classed as ADME, organism-based. As to conditions: in vivo, read-out: Vdss. In a few lines:
(§2)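 Male Sprague-Dawley rats (300−350 g) with jugular vein and/or bile duct cannulas, n = 3 per route; dosed as a solution in PEG-400/ethanol (90/10). The iv dose was 1 mg/kg given as a 0.5 min bolus, with jugular blood sampled from 2 to 1440 min. The po dose was 5 mg/kg after an overnight fast, sampled from 15 to 1440 min. Plasma was taken from EDTA blood.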

Data set [5] concerns Human immunodeficiency virus 1. The data set is described as follows: Antiviral activity against ENV pseudotyped CCR5-tropic HIV1 […] infected in human HeLa67 cells after 3 days by luciferase reporter gene assay. The data set is classed as functional, organism-based. As to conditions: Human immunodeficiency virus 1, HeLa67, 72 h. The gist of the method:
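Single-cycle infection with env-deleted, luciferase-reporter HIV-1 pseudotyped with the JRFL (CCR5) envelope, supplied by transfection; viral titers normalized by luminescence without compound. HeLa 67 cells were infected in the presence of compounds given as 3-fold serial dilutions made from 30 mM DMSO stocks.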
Background: A reporter such as luciferase makes a cellular process visible.

A short description of data set [6]: Metabolic stability in rat liver microsomes assessed as parent compound remaining after 10 mins. The data set is classed as ADME, microsome. The settings on record: read-out: Stability. In a few lines: as §1
A short description of data set [7]: Oral bioavailability in Sprague-Dawley rat at 5 mg/kg. Format: ADME, organism-based. As to conditions: in vivo. In a few lines: as §2
The nature of data set [8]: Permeability in human Caco2 cells. Format: ADME, cell-based. As to conditions: Caco-2, read-out: permeability. On the technique in general: Caco-2 monolayers are a common model of the intestinal barrier.
The nature of data set [9]: AUC in Sprague-Dawley rat at 5 mg/kg, po after 24 hrs. The data set is classed as ADME, organism-based. On the set-up: time < 24 hr, dose 5 mg/kg, route oral. The settings on record: in vivo. In a few lines:
as §2

The nature of data set [10]: Half life in human liver microsomes. Format: ADME, microsome.

Some results are limits rather than exact numbers.

Usually clearance stands for the rate of elimination divided by the concentration. A low value points to inefficient removal. Usually half-life stands for the time needed for the level to fall by half in the phase considered. Low values mean fast loss, high ones slow loss. By CC50 is commonly meant the concentration at which the toxic effect on the cells reaches its halfway point. The EC50 is the concentration at which the effect is half-maximal. The term AUC denotes concentration integrated over time. `COc1cnc(-c2cnccn2)c2[nH]cc(C(=O)C(=O)N3CCN(C(=O)c4ccccn4)[C@H](C)C3)c12` registered a clearance in data set [1] of 8.8 mL/min/kg. The compound further gave a half-life in [2] of 2.4 h. Further, in the data set with MT2, the CC50 was more than 300000 nM. The remaining at 10 min stood at 95% in data set [3] and 80% in data set [6]. Also, the Vd in data set [4] was determined as 1.1 L/kg. The compound also returned an EC50 in [5] of 0.4 nM. Besides, the bioavailability in data set [7] came out at 61%. The Papp in data set [8] was determined as 12.5 ×10⁻⁶ cm/s. The exposure (AUC) at 24 h in [9] was determined as 7.8 µM·h.
Turning to `COCc1ncn(-c2ncc(OC)c3c(C(=O)C(=O)N4CCN(C(=O)c5ccccc5)CC4)c[nH]c23)n1`, the CC50 in the data set on MT2 is more than 300000 nM. The remaining at 10 min was found to be 97% in [3] and 95% in [6]. In data set [5], this compound gave a 50% effective concentration (EC50) of 0.09 nM. Further, the Papp in data set [8] is less than 1.5 ×10⁻⁶ cm/s.
In data set [2], `COc1cnc(-n2ccc(CO)n2)c2[nH]cc(C(=O)C(=O)N3CCN(C(=O)c4ccccc4)[C@H](C)C3)c12` gave a half-life of 2.9 h. Further, the CC50 in the data set on MT2 is more than 300000 nM. For the same compound, the values for the remaining at 10 min in data set [3] and in data set [6] were 81% and 90%, respectively. The Vd in data set [4] stood at 1.1 L/kg. The EC50 in data set [5] was 0.14 nM. Further, the bioavailability in data set [7] stood at 19%. Also, the area under the curve (AUC) at 24 h in data set [9] came out at 1.99 µM·h.
Turning to `COc1cnc(-n2cc(F)cn2)c2[nH]cc(C(=O)C(=O)N3CCN(C(=O)c4ccccc4)CC3)c12`, the CC50 in the data set on MT2 worked out at 75000 nM. The remaining at 10 min in data set [3] worked out at 77%; in [6], 83%. Also, the concentration giving a half-maximal response (EC50) in data set [5] is 0.03 nM. For the same compound, the Papp in data set [8] is 19.5 ×10⁻⁶ cm/s.
Regarding `COc1cnc(-n2ccnn2)c2[nH]cc(C(=O)C(=O)N3CCN(C(=O)c4ccccc4)CC3)c12`, in data set [2], the half-life was 1.6 h. Further, the CC50 with MT2 came to 225000 nM. In addition, the figures for the remaining at 10 min in data set [3] and in data set [6] were 83% and 82%, respectively. In data set [4], the Vd is 0.23 L/kg. This compound also had an EC50 in [5] of 0.07 nM. Also, in data set [7], the bioavailability came out at 59%. For the same compound, the Papp in data set [8] turned out to be 7.8 ×10⁻⁶ cm/s. The compound further returned an area under the curve (AUC) at 24 h in [9] of 43.5 µM·h.
Compound `COc1cnc(-n2cnc(N3CCOCC3)n2)c2[nH]cc(C(=O)C(=O)N3CCN(C(=O)c4ccccc4)CC3)c12` yielded a clearance in data set [1] of 6.1 mL/min/kg. The same compound gave a half-life in data set [2] of 1.5 h. In addition, in the data set on MT2, the CC50 turned out to be 203000 nM. In addition, the remaining at 10 min was 64% in data set [3] and 89% in data set [6]. Moreover, the Vd in [4] turned out to be 0.26 L/kg. The same compound had an EC50 in data set [5] of 0.07 nM. Moreover, in data set [7], the bioavailability worked out at 52%. The Papp in data set [8] is 5.8 ×10⁻⁶ cm/s. The compound also showed an AUC at 24 h in data set [9] of 13 µM·h.
`COc1cnc(-n2cnc(SC)n2)c2[nH]cc(C(=O)C(=O)N3CCN(C(=O)c4ccccc4)CC3)c12`: the cytotoxic concentration (CC50) in the data set on MT2 was more than 300000 nM. Further, the remaining at 10 min in data set [3] worked out at 68%; in data set [6], 91%. The concentration for a half-maximal effect (EC50) in [5] was determined as 0.03 nM. Further, in [8], the Papp was less than 1.5 ×10⁻⁶ cm/s.
The like results for `CNC(=O)c1ccn(-c2ncc(OC)c3c(C(=O)C(=O)N4CCN(C(=O)c5ccccc5)CC4)c[nH]c23)n1` were, in that order, 166000 nM, 87%, 81%, 0.05 nM and less than 1.5 ×10⁻⁶ cm/s.
Compound `COc1cnc(-n2cc(C)nn2)c2[nH]cc(C(=O)C(=O)N3CCN(C(=O)c4ccccc4)[C@H](C)C3)c12` registered a clearance in [1] of 4.3 mL/min/kg. In data set [2], this compound gave a half-life of 1.4 h. In addition, the CC50 with MT2 worked out at 124000 nM. The results for the remaining at 10 min in [3] and in [6] were 74% and 76%, respectively. Also, the Vd in data set [4] was 0.29 L/kg. Further, the EC50 in [5] stood at 0.13 nM. The bioavailability in data set [7] was determined as 65.5%. Further, the Papp in [8] was 22.4 ×10⁻⁶ cm/s. The exposure (AUC) at 24 h in [9] is 34.8 µM·h.
`COc1cnc(-n2cncn2)c2[nH]cc(C(=O)C(=O)N3CCN(C(=O)c4ccccc4)[C@H](C)C3)c12`: in the data set with MT2, the CC50 was more than 300000 nM. Moreover, the remaining at 10 min in [3] and in data set [6] was 95% in each case. Moreover, the response in [5] was half-maximal at 0.08 nM (EC50). Further, the Papp in [8] stood at 21.9 ×10⁻⁶ cm/s.
`COc1cnc(-c2cnccn2)c2[nH]cc(C(=O)C(=O)N3CCN(C(=O)c4ccccn4)CC3)c12`: the values for the half-life in [2] and in data set [10] were 4 h and more than 1.67 h, respectively. For the same compound, the half-maximal cytotoxic concentration (CC50) in the data set on MT2 is more than 300000 nM. The remaining at 10 min in data set [3] is 100%; in data set [6], 27%. Moreover, in data set [4], the Vd was 1.9 L/kg. The compound further gave a concentration for a half-maximal effect (EC50) in data set [5] of 0.11 nM. Also, the bioavailability in data set [7] was 85%. This compound also showed an AUC at 24 h in data set [9] of 14.6 µM·h.
Turning to `COc1cnc(-n2cnc(C)n2)c2[nH]cc(C(=O)C(=O)N3CCN(C(=O)c4ccccc4)[C@H](C)C3)c12`, the half-life in data set [2] is 3 h. The CC50 in the data set on MT2 was more than 300000 nM. The remaining at 10 min came to 94% in data set [3] and 98% in data set [6]. The Vd in data set [4] came to 0.34 L/kg. This compound showed a 50% effective concentration (EC50) in data set [5] of 0.18 nM. The bioavailability in data set [7] turned out to be 104%. In addition, the Papp in data set [8] came to 12.8 ×10⁻⁶ cm/s. The AUC at 24 h in data set [9] is 88 µM·h.
Turning to `COc1cnc(-n2cc(C)nn2)c2[nH]cc(C(=O)C(=O)N3CCN(C(=O)c4ccccc4)CC3)c12`, the CC50 in the data set on MT2 was more than 300000 nM. Also, the remaining at 10 min in [3] is 94%; in data set [6], 84%. Further, the response in data set [5] was half-maximal at 0.06 nM (EC50). Also, the Papp in data set [8] was determined as 16.6 ×10⁻⁶ cm/s.
For `CCN(CC)CCNc1ncn(-c2ncc(OC)c3c(C(=O)C(=O)N4CCN(C(=O)c5ccccc5)CC4)c[nH]c23)n1`, in that order: more than 300000 nM, 87%, 100%, 1.04 nM and less than 1.5 ×10⁻⁶ cm/s.
As for `COc1cnc(-n2cnc(N)n2)c2[nH]cc(C(=O)C(=O)N3CCN(C(=O)c4ccccc4)[C@H](C)C3)c12`, the CC50 with MT2 is more than 300000 nM. Moreover, the remaining at 10 min was 95% in data set [3] and 99% in data set [6]. This compound displayed an EC50 in [5] of 0.17 nM. In addition, in data set [8], the Papp was less than 1.5 ×10⁻⁶ cm/s.
As for `CCc1ncn(-c2ncc(OC)c3c(C(=O)C(=O)N4CCN(C(=O)c5ccccc5)[C@H](C)C4)c[nH]c23)n1`, the half-life in [2] was 3 h. The CC50 in the data set with MT2 was 281000 nM. The remaining at 10 min in data set [3] amounted to 84%; in [6], 90%. Further, in [4], the Vd stood at 0.2 L/kg. In data set [5], this compound had an EC50 of 0.08 nM. Also, the bioavailability in data set [7] was found to be 88.4%. Also, the Papp in data set [8] turned out to be 31.5 ×10⁻⁶ cm/s. For the same compound, the AUC at 24 h in [9] was determined as 82 µM·h.
Consider `COc1cnc(-n2ncnc2C)c2[nH]cc(C(=O)C(=O)N3CCN(C(=O)c4ccccc4)CC3)c12`, for which, in the data set on MT2, the half-maximal cytotoxic concentration (CC50) is more than 300000 nM. Further, the remaining at 10 min worked out at 99% in data set [3] and 95% in data set [6]. The compound further gave a concentration for a half-maximal effect (EC50) in data set [5] of 4.07 nM. For the same compound, the Papp in [8] is 9.6 ×10⁻⁶ cm/s.
Take `COc1cnc(-n2nccc2C)c2[nH]cc(C(=O)C(=O)N3CCN(C(=O)c4ccccc4)CC3)c12`: in the data set with MT2, the 50% cytotoxic concentration (CC50) was more than 300000 nM. Moreover, the remaining at 10 min came out at 94% in [3] and 100% in data set [6]. In addition, the half-maximal effective concentration (EC50) in data set [5] is 1.43 nM. Besides, the Papp in data set [8] is 21.6 ×10⁻⁶ cm/s.
Turning to `COc1cnc(-n2ccc(CN(C)C)n2)c2[nH]cc(C(=O)C(=O)N3CCN(C(=O)c4ccccc4)CC3)c12`, in the data set with MT2, the CC50 was more than 150000 nM. For the same compound, the remaining at 10 min in [3] and in data set [6] was 100% throughout. This compound also registered a half-maximal effective concentration (EC50) in [5] of 0.27 nM. Further, in [8], the Papp lay within 1.5 to 4.1 ×10⁻⁶ cm/s.
